Data reported in ChEMBL document CHEMBL1649230, “Aryl rhodanines specifically inhibit staphylococcal and enterococcal biofilm formation” (Antimicrob Agents Chemother, 2009).

What was measured:
[1] = test system: Staphylococcus aureus; assay: Antimicrobial activity against Staphylococcus aureus ATCC 35556 assessed as inhibition of bacterial biofilm formation after 18 hrs by broth microdilution method in presence of 20 ug/ml fibronectin; format: functional
Summary of the method: (§1)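 Polystyrene 96-well wells precoated with 100 μl fibronectin or fibrinogen (0–20 μg protein/ml) for 24 h at 4°C. Wells then washed with sterile water. The standard MBIC biofilm assay followed: 0.5× TSB with 1% glucose, 2% DMSO, 18 h at 37°C, crystal violet read at OD600.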

[2] = test system: Staphylococcus aureus; assay: Antimicrobial activity against Staphylococcus aureus ATCC 35556 assessed as inhibition of bacterial biofilm formation after 18 hrs by broth microdilution method in presence of 1 ug/ml fibrinogen; format: functional; summary of the method: as §1
[3] = test system: Staphylococcus aureus; assay: Antimicrobial activity against Staphylococcus aureus ATCC 35556 assessed as inhibition of bacterial biofilm formation after 18 hrs by broth microdilution method in presence of 2 ug/ml fibrinogen; format: functional; summary of the method: as §1
[4] = test system: Staphylococcus aureus; assay: Antimicrobial activity against Staphylococcus aureus ATCC 35556 assessed as inhibition of bacterial biofilm formation after 18 hrs by broth microdilution method in presence of 20 ug/ml fibrinogen; format: functional; summary of the method: as §1
[5] = test system: Enterococcus faecium; assay: Antimicrobial activity against vancomycin-resistant Enterococcus faecium isolate EF1509 assessed as inhibition of bacterial biofilm after 18 hrs by broth microdilution method; format: functional
Summary of the method: (§2)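 Biofilm MBIC on tissue culture-treated polystyrene 96-well plates. Twofold dilutions, 0.2 to 100 μM final, with 2% DMSO final. Inoculum was an overnight culture diluted 1:100 (~5 × 10^6 cells/well) in 0.5× TSB plus 1% glucose, grown 18 h at 37°C. Wells washed, heat-fixed 60°C 60 min, stained with 0.06% crystal violet, OD600 read. MBIC is the lowest concentration giving ≥80% inhibition versus untreated; geometric mean of ≥3 experiments.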

[6] = Cytotoxicity against human HeLa cells after 3 days by MTT assay; format: cell-based
Summary of the method: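 HeLa cells were seeded at 4 × 10^3 per well with or without serial dilutions of compound in DMSO. Plates were incubated 3 days at 37°C in minimal essential medium with 10% calf serum, and viability was read by MTT. CC50 was the concentration that reduced MTT-to-formazan conversion by 50%.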

[7] = test system: Staphylococcus aureus; assay: Antimicrobial activity against Staphylococcus aureus ATCC 35556 assessed as inhibition of bacterial biofilm after 18 hrs by broth microdilution method; format: functional
Summary of the method: (§3)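 Static biofilm in tissue culture-treated polystyrene 96-well plates in 0.5× TSB with 1% glucose. Overnight culture diluted 1:100 gives about 5 × 10^6 cells/well. Compound 2-fold series, final 0.2–100 μM, 2% DMSO. Incubated 18 h at 37°C. Washed, heat-fixed 60°C for 60 min, stained with 0.06% crystal violet, read at OD600. MBIC is the lowest concentration giving ≥80% inhibition versus untreated. Geometric mean of ≥3 independent experiments.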

[8] = test system: Staphylococcus aureus; assay: Antimicrobial activity against community acquired community-acquired Staphylococcus aureus MW2 assessed as inhibition of bacterial biofilm after 18 hrs by broth microdilution method; format: functional; summary of the method: as §2
[9] = test system: Staphylococcus aureus; assay: Antimicrobial activity against community acquired methicillin-resistant Staphylococcus aureus isolate 24209 assessed as inhibition of bacterial biofilm after 18 hrs by broth microdilution method; format: functional; summary of the method: as §2
[10] = test system: Staphylococcus aureus; assay: Antimicrobial activity against hospital acquired methicillin-resistant Staphylococcus aureus isolate 1094 assessed as inhibition of bacterial biofilm after 18 hrs by broth microdilution method; format: functional; summary of the method: as §2
[11] = test system: Staphylococcus epidermidis; assay: Antimicrobial activity against Staphylococcus epidermidis ATCC 35984 assessed as inhibition of bacterial biofilm after 18 hrs by broth microdilution method; format: functional; summary of the method: as §3
[12] = test system: Staphylococcus epidermidis; assay: Antimicrobial activity against Staphylococcus epidermidis O-47 assessed as inhibition of bacterial biofilm after 18 hrs by broth microdilution method; format: functional; summary of the method: as §3
[13] = test system: Staphylococcus epidermidis; assay: Antimicrobial activity against coagulase-negative Staphylococcus epidermidis isolate WTBF-41 assessed as inhibition of bacterial biofilm after 18 hrs by broth microdilution method; format: functional; summary of the method: as §2
[14] = test system: Staphylococcus epidermidis; assay: Antimicrobial activity against coagulase-negative Staphylococcus epidermidis isolate WTBF-45 assessed as inhibition of bacterial biofilm after 18 hrs by broth microdilution method; format: functional; summary of the method: as §2
[15] = test system: Staphylococcus epidermidis; assay: Antimicrobial activity against coagulase-negative Staphylococcus epidermidis isolate WTBF-48 assessed as inhibition of bacterial biofilm after 18 hrs by broth microdilution method; format: functional; summary of the method: as §3
[16] = test system: Staphylococcus epidermidis; assay: Antimicrobial activity against coagulase-negative Staphylococcus epidermidis isolate WTBF-46 assessed as inhibition of bacterial biofilm after 18 hrs by broth microdilution method; format: functional; summary of the method: as §3
[17] = test system: Enterococcus faecalis; assay: Antimicrobial activity against vancomycin-resistant Enterococcus faecalis isolate F317 assessed as inhibition of bacterial biofilm after 18 hrs by broth microdilution method; format: functional; summary of the method: as §2
[18] = test system: Enterococcus faecium; assay: Antimicrobial activity against vancomycin-resistant Enterococcus faecium isolate EF208 assessed as inhibition of bacterial biofilm after 18 hrs by broth microdilution method; format: functional; summary of the method: as §2
[19] = test system: Enterococcus faecium; assay: Antimicrobial activity against vancomycin-resistant Enterococcus faecium isolate 1401 assessed as inhibition of bacterial biofilm after 18 hrs by broth microdilution method; format: functional; summary of the method: as §2
[20] = test system: Pseudomonas aeruginosa; assay: Antimicrobial activity against Pseudomonas aeruginosa PAO1 assessed as inhibition of bacterial biofilm after 18 hrs by broth microdilution method; format: functional
Summary of the method: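 Polystyrene plates with breathable lids in 1× TSB (0.25% glucose), 37°C for 18 h. Biofilms form at the air-liquid interface. Stained with crystal violet, dye eluted with 30% acetic acid, OD read. Compound 2-fold series, final 0.2–100 μM in 2% DMSO. MBIC taken at ≥80% inhibition versus untreated. Geometric mean of ≥3 experiments.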

[21] = test system: Staphylococcus aureus; assay: Antimicrobial activity against methicillin-susceptible Staphylococcus aureus on medical grade silicone disk assessed as inhibition of bacterial biofilm after 18 hrs by broth microdilution method; format: functional
Summary of the method: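 S. aureus ATCC 35556 biofilms were grown on autoclaved medical-grade silicone disks fixed in 24-well plates. The inoculum was a 1:100 dilution of an overnight culture in 0.5× TSB with 1% glucose, with compound at 0× to 8× MBIC and 2% DMSO final, in at least three wells. Plates were held about 18 h at 37°C, water-washed, heat-fixed at 60°C for 60 min, and stained with 0.06% CV. CV was eluted in 30% acetic acid and read at OD600, averaging three disks; runs were repeated ≥3 times.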

[22] = test system: Staphylococcus epidermidis; assay: Antimicrobial activity against Staphylococcus epidermidis 1457 on medical grade silicone disk assessed as inhibition of bacterial biofilm after 18 hrs by broth microdilution method; format: functional
[23] = test system: Staphylococcus aureus; assay: Antimicrobial activity against Staphylococcus aureus ATCC 35556 assessed as inhibition of bacterial biofilm formation after 18 hrs by broth microdilution method in presence of 2 ug/ml fibronectin; format: functional; summary of the method: as §1
[24] = test system: Staphylococcus aureus; assay: Antimicrobial activity against Staphylococcus aureus ATCC 35556 assessed as inhibition of bacterial biofilm formation after 18 hrs by broth microdilution method in presence of 5 ug/ml fibronectin; format: functional; summary of the method: as §1
[25] = test system: Staphylococcus aureus; assay: Antimicrobial activity against Staphylococcus aureus ATCC 35556 assessed as inhibition of bacterial biofilm formation after 18 hrs by broth microdilution method in presence of 10 ug/ml fibronectin; format: functional; summary of the method: as §1
[26] = test system: Staphylococcus aureus; assay: Antimicrobial activity against Staphylococcus aureus NCTC 8325 on medical grade silicone disk assessed as inhibition of bacterial biofilm after 18 hrs by broth microdilution method
[27] = test system: Staphylococcus aureus; assay: Antimicrobial activity against community acquired methicillin-resistant Staphylococcus aureus isolate 23542 assessed as inhibition of bacterial biofilm after 18 hrs by broth microdilution method; format: functional; summary of the method: as §2
[28] = test system: Enterococcus faecalis; assay: Antimicrobial activity against vancomycin-resistant Enterococcus faecalis ATCC 51299 assessed as inhibition of bacterial biofilm after 18 hrs by broth microdilution method; format: functional; summary of the method: as §2

| SMILES | MBIC [1] | MBIC [2] | MBIC [3] | MBIC [4] | MBIC [5] | CC50 at 72 h [6] | MBIC [7] | MBIC [8] | MBIC [9] | MBIC [10] | MBIC [11] | MBIC [12] | MBIC [13] | MBIC [14] | MBIC [15] | MBIC [16] | MBIC [17] | MBIC [18] | MBIC [19] | MBIC [20] | other results |
| --- | --- | --- | --- | --- | --- | --- | --- | --- | --- | --- | --- | --- | --- | --- | --- | --- | --- | --- | --- | --- | --- |
| C=CCOc1cc(/C=C2\SC(=S)N(c3ccc(F)cc3)C2=O)ccc1O | 3.125 µM | 3.125 µM | 3.125 µM | 3.125 µM | 59.5 µM | 76.4 µM | 2.6 µM | 25 µM | 100 µM | 100 µM | 17.7 µM | 59.5 µM | 17.7 µM | 25 µM | 12.5 µM | 70.7 µM | 100 µM | 35.4 µM | 79.4 µM | >=100 uM | MBIC90 [21]: 100 µM; MBIC90 [22]: 59.5 µM; MBIC [23]: 3.125 µM; MBIC [24]: 3.125 µM; MBIC [25]: 3.125 µM; MBIC90 [26]: 100 µM |
| CCOc1cc(/C=C2\SC(=S)N(c3cccc(F)c3)C2=O)ccc1O | 6.25 µM | 6.25 µM | 6.25 µM | 6.25 µM | >=100 uM | ≥ 100 µM | 4.4 µM | 31.5 µM | 100 µM | 100 µM | 25 µM | 100 µM | 17.7 µM | 50 µM | 50 µM | 59.5 µM | 100 µM | 50 µM | >=100 uM | >=100 uM | MBIC [27]: 19.8 µM; MBIC [28]: 25 µM; MBIC90 [21]: 70.7 µM; MBIC90 [22]: 59.5 µM; MBIC [23]: 6.25 µM; MBIC [24]: 6.25 µM; MBIC [25]: 6.25 µM; MBIC90 [26]: 70.7 µM |
| CCOc1cc(/C=C2\SC(=S)N(c3ccc(F)cc3)C2=O)ccc1O | 6.25 µM | 3.125 µM | 3.125 µM | 6.25 µM | >=100 uM | ≥ 100 µM | 2.6 µM | 42 µM | 100 µM | 100 µM | 17.7 µM | 50 µM | 14.9 µM | 25 µM | 25 µM | 50 µM | 25 µM | 31.5 µM | 100 µM | >=100 uM | MBIC [27]: 31.5 µM; MBIC [28]: 12.5 µM; MBIC90 [21]: 79.4 µM; MBIC90 [22]: 42 µM; MBIC [23]: 3.125 µM; MBIC [24]: 3.125 µM; MBIC [25]: 6.25 µM; MBIC90 [26]: 79.4 µM |
| CCOc1cc(/C=C2\SC(=S)N(c3cccnc3)C2=O)ccc1O | 12.5 µM | 12.5 µM | 12.5 µM | 12.5 µM | 21 µM | ≥ 100 µM | 10.5 µM | 21 µM | 25 µM | 25 µM | 12.5 µM | 59.5 µM | 17.7 µM | 17.7 µM | 17.7 µM | 25 µM | 15.7 µM | 15.7 µM | 19.8 µM | >=100 uM | MBIC [27]: 25 µM; MBIC [28]: 8.8 µM; MBIC90 [21]: 25 µM; MBIC90 [22]: 35.4 µM; MBIC [23]: 12.5 µM; MBIC [24]: 12.5 µM; MBIC [25]: 12.5 µM; MBIC90 [26]: 25 µM |
